Laboratory results published in ChEMBL document CHEMBL5724801, “EUbOPEN Chemogenomics Library - Multiplex” (2024).
Where “and” joins values, the source holds several entries; their conditions need not be identical. Identical values can stand only once.

Tested on: HEK-293T
Experiment: Multiplex assay against HEK293T
Assay type: toxicity, cell-based
Details: human
How it was run: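 Live cells were stained at seeding with Hoechst33342, BioTracker Green Microtubule Cytoskeleton Dye, MitoTracker Red and Annexin V Alexa Fluor 680. Following compound addition, they were imaged on a CQ1 microscope at 37°C and 5% CO2 and gated by CellPathfinder machine learning into Hoechst high-intensity objects or normal cells, with normal cells split into healthy, pyknosed or fragmented nuclei and pyknosed cells into mitotic or apoptotic. Tubulin, mitochondrial-mass and membrane-permeability phenotypes are per cents of healthy-nucleus cells.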

[1] = 12 h, 1 µM, compound concentration 1 uM
[2] = 12 h, 10 µM, compound concentration 10 uM
[3] = 24 h, 1 µM, compound concentration 1 uM
[4] = 24 h, 10 µM, compound concentration 10 uM
[5] = 48 h, 1 µM, compound concentration 1 uM
[6] = 48 h, 10 µM, compound concentration 10 uM

Cl.N=C(N)NC(=O)Cc1c(Cl)cccc1Cl [GUANFACINE HYDROCHLORIDE] was tested, and the “Population Apoptotic (%)” value [1] was 29% and 47%, the “Population Fragmented Nuclei (%)” value [1] was 3% and 5% and the “Population Healthy Nuclei (%)” value [1] was 84% and 76%. For the same compound, the “Population Hoechst High Intensity Objects (%)” value [1] was 7% and 12%, the “Population Membrane Permeable-Phenotype (%)” value [1] was 0% and the “Population Mitochondria Different-Phenotype (%)” value [1] was 46% and 67%. The “Population Mitotic Cells (%)” value [1] was 70% and 52%, the “Population Normal (%)” value [1] was 92% and 87% and the “Population Pyknosed Nuclei (%)” value [1] was 11% and 17%. For the same compound, the “Population Tubulin-Different-Phenotype (%)” value [1] was 31%, the “Total Cell Count” value [1] was 384 and 289 and the “Population Apoptotic (%)” value [2] was 52% and 34%. The “Population Fragmented Nuclei (%)” value [2] was 12% and 8%, the “Population Healthy Nuclei (%)” value [2] was 67% and 77% and the “Population Hoechst High Intensity Objects (%)” value [2] was 7% and 10%. The “Population Membrane Permeable-Phenotype (%)” value [2] was 0%, the “Population Mitochondria Different-Phenotype (%)” value [2] was 61% and 69% and the “Population Mitotic Cells (%)” value [2] was 47% and 65%. The “Population Normal (%)” value [2] was 92% and 89%, the “Population Pyknosed Nuclei (%)” value [2] was 20% and 14% and the “Population Tubulin-Different-Phenotype (%)” value [2] was 43% and 38%. For the same compound, the “Total Cell Count” value [2] was 296 and 365, the “Population Apoptotic (%)” value [3] was 36% and 50% and the “Population Fragmented Nuclei (%)” value [3] was 8% and 4%. The “Population Healthy Nuclei (%)” value [3] was 80% and 83%, the “Population Hoechst High Intensity Objects (%)” value [3] was 4% and 10% and the “Population Membrane Permeable-Phenotype (%)” value [3] was 0%. For the same compound, the “Population Mitochondria Different-Phenotype (%)” value [3] was 27% and 42%, the “Population Mitotic Cells (%)” value [3] was 63% and 50% and the “Population Normal (%)” value [3] was 95% and 89%. The “Population Pyknosed Nuclei (%)” value [3] was 11%, the “Population Tubulin-Different-Phenotype (%)” value [3] was 21% and 19% and the “Total Cell Count” value [3] was 493 and 344. For the same compound, the “Population Apoptotic (%)” value [4] was 46% and 36%, the “Population Fragmented Nuclei (%)” value [4] was 11% and 6% and the “Population Healthy Nuclei (%)” value [4] was 75% and 83%. For the same compound, the “Population Hoechst High Intensity Objects (%)” value [4] was 7% and 9%, the “Population Membrane Permeable-Phenotype (%)” value [4] was 0% and the “Population Mitochondria Different-Phenotype (%)” value [4] was 48% and 50%. The “Population Mitotic Cells (%)” value [4] was 53% and 63%, the “Population Normal (%)” value [4] was 92% and 90% and the “Population Pyknosed Nuclei (%)” value [4] was 12% and 10%. For the same compound, the “Population Tubulin-Different-Phenotype (%)” value [4] was 39% and 27%, the “Total Cell Count” value [4] was 343 and 454 and the “Population Apoptotic (%)” value [5] was 15% and 34%. The “Population Fragmented Nuclei (%)” value [5] was 15% and 10%, the “Population Healthy Nuclei (%)” value [5] was 78% and 79% and the “Population Hoechst High Intensity Objects (%)” value [5] was 2% and 7%. The “Population Membrane Permeable-Phenotype (%)” value [5] was 1% and 0%, the “Population Mitochondria Different-Phenotype (%)” value [5] was 22% and 32% and the “Population Mitotic Cells (%)” value [5] was 84% and 65%. The “Population Normal (%)” value [5] was 97% and 92%, the “Population Pyknosed Nuclei (%)” value [5] was 6% and 9% and the “Population Tubulin-Different-Phenotype (%)” value [5] was 21% and 14%. The “Total Cell Count” value [5] was 680 and 560, the “Population Apoptotic (%)” value [6] was 47% and 50% and the “Population Fragmented Nuclei (%)” value [6] was 17% and 12%. For the same compound, the “Population Healthy Nuclei (%)” value [6] was 73% and 80%, the “Population Hoechst High Intensity Objects (%)” value [6] was 6% and 10% and the “Population Membrane Permeable-Phenotype (%)” value [6] was 0%. The “Population Mitochondria Different-Phenotype (%)” value [6] was 31% and 33%, the “Population Mitotic Cells (%)” value [6] was 52% and 50% and the “Population Normal (%)” value [6] was 93% and 89%. The “Population Pyknosed Nuclei (%)” value [6] was 9% and 6%, the “Population Tubulin-Different-Phenotype (%)” value [6] was 14% and 20% and the “Total Cell Count” value [6] was 421 and 612.
Cl.Cl.OCCOCCN1CCN(C(c2ccccc2)c2ccc(Cl)cc2)CC1 (stereo unspecified) [HYDROXYZINE HYDROCHLORIDE] was tested, and the “Population Apoptotic (%)” value [1] was 34% and 70%, the “Population Fragmented Nuclei (%)” value [1] was 7% and 5% and the “Population Healthy Nuclei (%)” value [1] was 79% and 84%. The “Population Hoechst High Intensity Objects (%)” value [1] was 6% and 9%, the “Population Membrane Permeable-Phenotype (%)” value [1] was 0% and the “Population Mitochondria Different-Phenotype (%)” value [1] was 48% and 58%. The “Population Mitotic Cells (%)” value [1] was 66% and 29%, the “Population Normal (%)” value [1] was 93% and 90% and the “Population Pyknosed Nuclei (%)” value [1] was 13% and 9%. The “Population Tubulin-Different-Phenotype (%)” value [1] was 24% and 28%, the “Total Cell Count” value [1] was 394 and 362 and the “Population Apoptotic (%)” value [2] was 49% and 68%. For the same compound, the “Population Fragmented Nuclei (%)” value [2] was 8% and 6%, the “Population Healthy Nuclei (%)” value [2] was 71% and 73% and the “Population Hoechst High Intensity Objects (%)” value [2] was 11% and 19%. For the same compound, the “Population Membrane Permeable-Phenotype (%)” value [2] was 0% and 1%, the “Population Mitochondria Different-Phenotype (%)” value [2] was 71% and 83% and the “Population Mitotic Cells (%)” value [2] was 50% and 31%. For the same compound, the “Population Normal (%)” value [2] was 88% and 80%, the “Population Pyknosed Nuclei (%)” value [2] was 19% and 20% and the “Population Tubulin-Different-Phenotype (%)” value [2] was 65% and 59%. The “Total Cell Count” value [2] was 354 and 327, the “Population Apoptotic (%)” value [3] was 22% and 43% and the “Population Fragmented Nuclei (%)” value [3] was 10% and 11%. The “Population Healthy Nuclei (%)” value [3] was 78%, the “Population Membrane Permeable-Phenotype (%)” value [3] was 0% and the “Population Mitochondria Different-Phenotype (%)” value [3] was 34% and 41%. The “Population Mitotic Cells (%)” value [3] was 77% and 56%, the “Population Normal (%)” value [3] was 97% and 86% and the “Population Pyknosed Nuclei (%)” value [3] was 11% and 9%. For the same compound, the “Population Tubulin-Different-Phenotype (%)” value [3] was 22% and 17%, the “Total Cell Count” value [3] was 566 and 481 and the “Population Apoptotic (%)” value [4] was 29% and 59%. For the same compound, the “Population Fragmented Nuclei (%)” value [4] was 10% and 8%, the “Population Healthy Nuclei (%)” value [4] was 74% and 71% and the “Population Hoechst High Intensity Objects (%)” value [4] was 8% and 22%. For the same compound, the “Population Membrane Permeable-Phenotype (%)” value [4] was 0%, the “Population Mitochondria Different-Phenotype (%)” value [4] was 55% and 72% and the “Population Mitotic Cells (%)” value [4] was 70% and 40%. The “Population Normal (%)” value [4] was 91% and 77%, the “Population Pyknosed Nuclei (%)” value [4] was 15% and 19% and the “Population Tubulin-Different-Phenotype (%)” value [4] was 49% and 43%. The “Total Cell Count” value [4] was 472 and 383, the “Population Apoptotic (%)” value [5] was 23% and 46% and the “Population Fragmented Nuclei (%)” value [5] was 14%. The “Population Healthy Nuclei (%)” value [5] was 79%, the “Population Hoechst High Intensity Objects (%)” value [5] was 1% and 3% and the “Population Membrane Permeable-Phenotype (%)” value [5] was 1% and 0%. For the same compound, the “Population Mitochondria Different-Phenotype (%)” value [5] was 19%, the “Population Mitotic Cells (%)” value [5] was 76% and 53% and the “Population Normal (%)” value [5] was 98% and 96%. The “Population Pyknosed Nuclei (%)” value [5] was 5% and 6%, the “Population Tubulin-Different-Phenotype (%)” value [5] was 14% and 12% and the “Total Cell Count” value [5] was 932 and 676. The “Population Apoptotic (%)” value [6] was 38% and 60%, the “Population Fragmented Nuclei (%)” value [6] was 14% and 15% and the “Population Healthy Nuclei (%)” value [6] was 76% and 72%. For the same compound, the “Population Hoechst High Intensity Objects (%)” value [6] was 6% and 16%, the “Population Membrane Permeable-Phenotype (%)” value [6] was 0% and the “Population Mitochondria Different-Phenotype (%)” value [6] was 45% and 53%. For the same compound, the “Population Mitotic Cells (%)” value [6] was 61% and 40%, the “Population Normal (%)” value [6] was 93% and 83% and the “Population Pyknosed Nuclei (%)” value [6] was 9% and 12%. The “Population Tubulin-Different-Phenotype (%)” value [6] was 35% and the “Total Cell Count” value [6] was 627 and 539.
